The target of assay [1] is T1, IgG receptor FcRn large subunit p51 (Homo sapiens, UniProt P55899). The experiment in a line: Ratio of QRF-Asp-TGHFGGLYP-Lys-NGP IC50 to compound IC50 for soluble human FcRn.
Assay [2] has as its target T1, IgG receptor FcRn large subunit p51. The experiment in a line: Inhibition of IgG binding to soluble human FcRn after 2 hrs by competition ELISA. A general note: An ELISA detects its analyte on a solid surface through an enzyme-linked reagent.
Assay [3] shares this target. The experiment in a line: Binding affinity to soluble human FcRn at pH 7.4 by surface plasmon resonance assay. The gist of the method: (§1)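 shFcRn was amine-coupled to a CM5 dextran chip, and peptide dilutions were run at pH 6 or pH 7.4 on a Biacore 3000 or T100. The equilibrium response was plotted against concentration and fitted to a steady-state affinity model to give Kd.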

The target is the same in assay [4]. The experiment in a line: Binding affinity to soluble human FcRn at pH 6 by surface plasmon resonance assay. In short, it runs like this: as §1
Background: Surface plasmon resonance follows binding to a sensor surface in real time, without labels.

For assay [5] the target is unchanged. The experiment in a line: Ratio of RF-Pen-TGHFG-Sar-NMeLeu-YPC IC50 to compound IC50 for soluble human FcRn.
The test system of a further assay is Mus musculus. The experiment in a line: Increase in human IgG catabolism in endogenous FcRn/beta2m gene knockout TG32B transgenic mouse harboring human FcRn at 2.5 mg/kg, iv QD for 4 consecutive days measured after 24 hrs by ELISA. Details: dose 2.5 mg/kg. The format is functional, organism-based. In short, it runs like this:
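TG32B mice (muFcRn−/−, muβ2m−/−, huFcRn+/+, huβ2m+/+), 4 per group, got 500 mg/kg hIgG (pooled subtypes) iv at 0 h. Peptide or vehicle (20 mM sodium acetate, pH 5) was given iv at 24, 48, 72 and 96 h. Blood was taken before each injection and at 30, 120 and 168 h. Serum hIgG was measured by ELISA: goat anti-hIgG(Fab) capture, goat anti-hIgG(Fc)-HRP detection.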

Molecules are shown by their SMILES. The source made the active and inactive calls. The rule behind the calls is not given here. Numbered stars: 1 amine (or outer) side, 2 acyl side, 3 side chain; on linkers, the order of the positions; unused ones are H or OH. Bridge positions count the residues as written; N and C are the ends. Square brackets hold non-standard residues; d marks the D form. Peptide text beside a SMILES is read from it. I, II: the chains in the order shown. X3 = CN(CCCNC(=O)CCNC(=O)CCSCC(=O)[*:1])CCCNC(=O)CCNC(=O)CCSCC(=O)[*:2]; Phe(4-guanidino) = N=C(N)Nc1ccc(C[C@H](N)C(=O)O)cc1; X1 = O=C(C(=O)[*:2])[C@H](Cc1ccc(O)cc1)N[*:1]; NMeL = CN[C@@H](CC(C)C)C(=O)O; Pen = CC(C)(S)[C@H](N)C(=O)O; X4 = O=C(CSCC(=O)[*:2])[*:1]; Sar = CNCC(=O)O

T1 sequence (P55899 whole entry): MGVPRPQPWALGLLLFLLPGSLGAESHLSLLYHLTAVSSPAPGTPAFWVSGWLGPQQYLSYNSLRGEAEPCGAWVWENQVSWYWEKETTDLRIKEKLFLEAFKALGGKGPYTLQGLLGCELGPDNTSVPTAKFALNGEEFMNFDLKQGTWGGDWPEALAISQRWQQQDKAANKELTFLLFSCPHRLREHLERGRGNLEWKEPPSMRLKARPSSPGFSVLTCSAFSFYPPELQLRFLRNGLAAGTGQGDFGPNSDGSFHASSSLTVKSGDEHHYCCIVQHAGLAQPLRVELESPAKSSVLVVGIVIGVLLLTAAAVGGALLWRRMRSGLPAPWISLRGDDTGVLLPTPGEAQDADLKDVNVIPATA

As for `CC(C)C[C@H]1C(=O)N[C@@H](Cc2ccc(O)cc2)C(=O)C(=O)N2CCC[C@H]2C(=O)N[C@H](C(=O)N[C@@H](CC(N)=O)C(=O)NCC(=O)N2CCC[C@H]2C(N)=O)CCCCNC(=O)C[C@H](NC(=O)[C@H](Cc2ccccc2)NC(=O)CSCCC(=O)NCCCN(CCCNC(=O)CCSCC(=O)N[C@@H](CCC(N)=O)C(=O)N[C@@H](CCCNC(=N)N)C(=O)N[C@@H](Cc2ccccc2)C(=O)N[C@H]2CC(=O)NCCCC[C@@H](C(=O)N[C@@H](CC(N)=O)C(=O)NCC(=O)N3CCC[C@H]3C(N)=O)NC(=O)[C@@H]3CCCN3C(=O)C(=O)[C@H](Cc3ccc(O)cc3)NC(=O)[C@H](CC(C)C)N(C)C(=O)CN(C)C(=O)CNC(=O)[C@H](Cc3ccccc3)NC(=O)[C@H](Cc3c[nH]cn3)NC(=O)CNC(=O)[C@H]([C@@H](C)O)NC2=O)CC(=O)NCC(=O)O)C(=O)N[C@@H]([C@@H](C)O)C(=O)NCC(=O)N[C@@H](Cc2c[nH]cn2)C(=O)N[C@@H](Cc2ccccc2)C(=O)NCC(=O)N(C)CC(=O)N1C`, the Ratio IC50 in assay [1] turned out to be 37. For the same compound, the concentration for half-maximal inhibition (IC50) in assay [2] worked out at 600 nM.
As to `CC(=O)N[C@@H](CCCNC(=N)N)C(=O)N[C@@H](Cc1ccccc1)C(=O)N[C@@H]1C(=O)N[C@@H]([C@@H](C)O)C(=O)NCC(=O)N[C@@H](Cc2c[nH]cn2)C(=O)N[C@@H](Cc2ccccc2)C(=O)NCC(=O)N(C)CC(=O)N(C)[C@@H](CC(C)C)C(=O)N[C@@H](Cc2ccc(O)cc2)C(=O)C(=O)N2CCC[C@H]2C(=O)N[C@H](C(N)=O)CSSC1(C)C`, the Kd worked out at 170 nM in assay [3] and 31 nM in assay [4]. Also, the IC50 in assay [2] came out at 520 nM.
As for `CC(C)C[C@H]1C(=O)N[C@@H](Cc2ccc(O)cc2)C(=O)C(=O)N2CCC[C@H]2C(=O)N[C@H](C(=O)N[C@@H](CC(N)=O)C(=O)NCC(=O)N2CCC[C@H]2C(N)=O)CCCCNC(=O)C[C@H](NC(=O)[C@H](Cc2ccccc2)NC(=O)CSCCC(=O)NCCC(=O)NCCCN(C)CCCNC(=O)CCNC(=O)CCSCC(=O)N[C@@H](CCC(N)=O)C(=O)N[C@@H](CCCNC(=N)N)C(=O)N[C@@H](Cc2ccccc2)C(=O)N[C@H]2CC(=O)NCCCC[C@@H](C(=O)N[C@@H](CC(N)=O)C(=O)NCC(=O)N3CCC[C@H]3C(N)=O)NC(=O)[C@@H]3CCCN3C(=O)C(=O)[C@H](Cc3ccc(O)cc3)NC(=O)[C@H](CC(C)C)N(C)C(=O)CN(C)C(=O)CNC(=O)[C@H](Cc3ccccc3)NC(=O)[C@H](Cc3c[nH]cn3)NC(=O)CNC(=O)[C@H]([C@@H](C)O)NC2=O)C(=O)N[C@@H]([C@@H](C)O)C(=O)NCC(=O)N[C@@H](Cc2c[nH]cn2)C(=O)N[C@@H](Cc2ccccc2)C(=O)NCC(=O)N(C)CC(=O)N1C` (I: QRFDTGHFG[Sar][NMeL][X1]PKNGP-NH2 / II: FDTGHFG[Sar][NMeL][X1]PKNGP-NH2; lactam I:4-I:14, II:2-II:12; linker I:N-II:N via X3), the Ratio IC50 in assay [1] is 9.2.
In assay [4], `CC(=O)N[C@@H](CCCNC(=N)N)C(=O)N[C@@H](Cc1ccccc1)C(=O)N[C@H]1CSSC[C@@H](C(N)=O)NC(=O)[C@@H]2CCCN2C(=O)C(=O)[C@H](Cc2ccc(O)cc2)NC(=O)[C@H](CC(C)C)NC(=O)CNC(=O)CNC(=O)[C@H](Cc2ccccc2)NC(=O)[C@H](Cc2cnc[nH]2)NC(=O)CNC(=O)[C@H]([C@@H](C)O)NC1=O` returned a Kd of 5900 nM. The compound also displayed an IC50 in assay [2] of 37000 nM.
`CC(=O)N[C@@H](CCCNC(=N)N)C(=O)N[C@@H](Cc1ccccc1)C(=O)N[C@@H]1C(=O)N(C)[C@@H](C)C(=O)NCC(=O)N[C@@H](Cc2cnc[nH]2)C(=O)N[C@@H](Cc2ccccc2)C(=O)N[C@H]2CCCN(CC(=O)N(C)[C@@H](CC(C)C)C(=O)N[C@@H](Cc3ccc(O)cc3)C(=O)C(=O)N3CCC[C@H]3C(=O)N[C@H](C(N)=O)CSSC1(C)C)C2=O`: the results for the Kd in assay [3] and in assay [4] were 950 nM and 150 nM, respectively. The compound also yielded an IC50 in assay [2] of 1100 nM.
On the same counts, the results for `CC(=O)N[C@@H](CCCNC(=N)N)C(=O)N[C@@H](Cc1ccccc1)C(=O)N[C@H]1CC(=O)NCCCC[C@@H](C(N)=O)NC(=O)[C@@H]2CCCN2C(=O)C(=O)[C@H](Cc2ccc(O)cc2)NC(=O)[C@H](CC(C)C)N(C)C(=O)CN(C)C(=O)CNC(=O)[C@@H](Cc2ccccc2)NC(=O)[C@H](Cc2c[nH]cn2)NC(=O)CNC(=O)[C@H]([C@@H](C)O)NC1=O` are 930 nM, 140 nM and 1900 nM.
For the compound `CC(C)C[C@H]1C(=O)N[C@@H](Cc2ccc(O)cc2)C(=O)C(=O)N2CCC[C@H]2C(=O)N[C@H](C(=O)N[C@@H](CC(N)=O)C(=O)NCC(=O)N2CCC[C@H]2C(N)=O)CCCCNC(=O)C[C@H](NC(=O)[C@H](Cc2ccccc2)NC(=O)CSCC(=O)N[C@@H](CCC(N)=O)C(=O)N[C@@H](CCCNC(=N)N)C(=O)N[C@@H](Cc2ccccc2)C(=O)N[C@H]2CC(=O)NCCCC[C@@H](C(=O)N[C@@H](CC(N)=O)C(=O)NCC(=O)N3CCC[C@H]3C(N)=O)NC(=O)[C@@H]3CCCN3C(=O)C(=O)[C@H](Cc3ccc(O)cc3)NC(=O)[C@H](CC(C)C)N(C)C(=O)CN(C)C(=O)CNC(=O)[C@H](Cc3ccccc3)NC(=O)[C@H](Cc3c[nH]cn3)NC(=O)CNC(=O)[C@H]([C@@H](C)O)NC2=O)C(=O)N[C@@H]([C@@H](C)O)C(=O)NCC(=O)N[C@@H](Cc2c[nH]cn2)C(=O)N[C@@H](Cc2ccccc2)C(=O)NCC(=O)N(C)CC(=O)N1C` (I: QRFDTGHFG[Sar][NMeL][X1]PKNGP-NH2 / II: FDTGHFG[Sar][NMeL][X1]PKNGP-NH2; lactam I:4-I:14, II:2-II:12; linker I:N-II:N via X4), the Ratio IC50 in assay [1] turned out to be 38. Moreover, the IC50 in assay [2] is 580 nM.
Turning to `CC(=O)N[C@@H](CCC(N)=O)C(=O)N[C@@H](CCCNC(=N)N)C(=O)N[C@@H](Cc1ccccc1)C(=O)N[C@H]1CSSC[C@@H](C(=O)N[C@@H](CC(N)=O)C(=O)NCC(=O)N2CCC[C@H]2C(N)=O)NC(=O)[C@@H]2CCCN2C(=O)C(=O)[C@H](Cc2ccc(O)cc2)NC(=O)[C@H](CC(C)C)NC(=O)CNC(=O)CNC(=O)[C@H](Cc2ccccc2)NC(=O)[C@H](Cc2cnc[nH]2)NC(=O)CNC(=O)[C@H]([C@@H](C)O)NC1=O`, the figures for the equilibrium dissociation constant (Kd) in assay [3] and in assay [4] were 37000 nM and 5300 nM, respectively. The IC50 in assay [2] amounted to 40000 nM.
As for `CC(=O)N[C@@H](CCCNC(=N)N)C(=O)N[C@@H](Cc1ccccc1)C(=O)N[C@@H]1C(=O)N[C@@H]([C@@H](C)O)C(=O)NCC(=O)N[C@@H](Cc2ccc(NC(=N)N)cc2)C(=O)NCC(=O)N(C)CC(=O)N(C)[C@@H](CC(C)C)C(=O)N[C@@H](Cc2ccc(O)cc2)C(=O)C(=O)N2CCC[C@H]2C(=O)N[C@H](C(N)=O)CSSC1(C)C` (Ac-RF[Pen]TG[Phe(4-guanidino)]G[Sar][NMeL][X1]PC-NH2; disulfide 3-12), the Kd in assay [3] came to 74 nM; in assay [4], 62 nM. This compound also came in with an IC50 in assay [2] of 1000 nM.
Regarding `CC(C)C[C@H]1C(=O)N[C@@H](Cc2ccc(O)cc2)C(=O)C(=O)N2CCC[C@H]2C(=O)N[C@H](C(N)=O)CSSC(C)(C)[C@H](NC(=O)[C@H](Cc2ccccc2)NC(=O)[C@H](CCCNC(=N)N)NC(=O)CN(C)CCNC(=O)CCC(=O)N[C@@H](CCCNC(=N)N)C(=O)N[C@@H](Cc2ccccc2)C(=O)N[C@@H]2C(=O)N[C@@H]([C@@H](C)O)C(=O)NCC(=O)N[C@@H](Cc3c[nH]cn3)C(=O)N[C@@H](Cc3ccccc3)C(=O)NCC(=O)N(C)CC(=O)N(C)[C@@H](CC(C)C)C(=O)N[C@H](Cc3ccc(O)cc3)C(=O)C(=O)N3CCC[C@H]3C(=O)N[C@H](C(N)=O)CSSC2(C)C)C(=O)N[C@@H]([C@@H](C)O)C(=O)NCC(=O)N[C@@H](Cc2c[nH]cn2)C(=O)N[C@@H](Cc2ccccc2)C(=O)NCC(=O)N(C)CC(=O)N1C`, the Ratio IC50 in assay [5] was determined as 200. This compound showed an IC50 in assay [2] of 2.6 nM. The result in the assay on Mus musculus was Active.
Take `CC(=O)N[C@@H](CCCNC(=N)N)C(=O)N[C@@H](Cc1ccccc1)C(=O)N[C@@H]1C(=O)N[C@@H]([C@@H](C)O)C(=O)NCC(=O)N[C@@H](Cc2cnc[nH]2)C(=O)N[C@@H](Cc2ccccc2)C(=O)N[C@H]2CCCN(CC(=O)N(C)[C@@H](CC(C)C)C(=O)N[C@@H](Cc3ccc(O)cc3)C(=O)C(=O)N3CCC[C@H]3C(=O)N[C@H](C(N)=O)CSSC1(C)C)C2=O`: the Kd in assay [3] worked out at 260 nM; in assay [4] it was 43 nM. Besides, the concentration for half-maximal inhibition (IC50) in assay [2] came out at 430 nM.
In the case of `CC(C)C[C@H]1C(=O)N[C@@H](Cc2ccc(O)cc2)C(=O)C(=O)N2CCC[C@H]2C(=O)N[C@H](C(N)=O)CSSC(C)(C)[C@H](NC(=O)[C@H](Cc2ccccc2)NC(=O)[C@H](CCCNC(=N)N)NC(=O)CCC(=O)N(C)CCN(C)C(=O)CCC(=O)N[C@@H](CCCNC(=N)N)C(=O)N[C@@H](Cc2ccccc2)C(=O)N[C@@H]2C(=O)N[C@@H]([C@@H](C)O)C(=O)NCC(=O)N[C@@H](Cc3c[nH]cn3)C(=O)N[C@@H](Cc3ccccc3)C(=O)NCC(=O)N(C)CC(=O)N(C)[C@@H](CC(C)C)C(=O)N[C@@H](Cc3ccc(O)cc3)C(=O)C(=O)N3CCC[C@H]3C(=O)N[C@H](C(N)=O)CSSC2(C)C)C(=O)N[C@@H]([C@@H](C)O)C(=O)NCC(=O)N[C@@H](Cc2c[nH]cn2)C(=O)N[C@@H](Cc2ccccc2)C(=O)NCC(=O)N(C)CC(=O)N1C`, the Ratio IC50 in assay [5] amounted to 100. The IC50 in assay [2] came to 5.2 nM.

One may read the IC50 as the concentration that inhibits the measured activity by half. A higher IC50 goes with weaker potency in that assay. Broadly, the Kd is the equilibrium constant for the complex coming apart. Read a high Kd as a looser complex.

For the origin of these results see ChEMBL document CHEMBL1156264, “Synthesis and structure-activity relationships of dimeric peptide antagonists of the human immunoglobulin G-human neonatal Fc receptor (IgG-FcRn) interaction” (J Med Chem, 2010).
